From ChEMBL document CHEMBL1641445, “Synthesis, antiprotozoal, antimicrobial, β-hematin inhibition, cytotoxicity and methemoglobin (MetHb) formation activities of bis(8-aminoquinolines)” (Bioorg Med Chem, 2011)
Activity calls are given as the source filed them. The rule behind the calls is not given here.

What was measured:
[1] = Inhibition of beta-hematin formation; type: functional
Plasmodium falciparum [2] = test: Antimalarial activity against chloroquine-sensitive Plasmodium falciparum D6 by LDH assay; type: functional, organism-based
Outline: (§1)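 Antiplasmodial activity was measured in vitro against P. falciparum blood-stage cultures. Read-out was parasite lactate dehydrogenase (LDH) activity, with IC50 values expressed in µg/mL. The same protocol was used for the D6 and W2 strains.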

Plasmodium berghei [3] = test: Antimalarial activity against Plasmodium berghei infected in mouse assessed as complete elimination of malaria parasites from animals at 100 mg/kg, po qd for 4 days measured up to 60 days; type: functional, organism-based; design: dose 100 mg/kg
Outline: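 Rodent P. berghei (sensitive strain) blood-schizontocidal model, 6 mice per group. Compounds were given orally once daily for 4 days at 10, 25, 50 or 100 mg/kg/day. Cure meant complete parasite elimination with survival to day D+60.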

Leishmania donovani = test: Antileishmanial activity against promastigotes of Leishmania donovani by alamar blue assay; type: functional, organism-based
Plasmodium falciparum [4] = test: Antimalarial activity against chloroquine-resistant Plasmodium falciparum W2 by LDH assay; type: functional, organism-based; settings: Plasmodium falciparum, W2; read-out: IC50; outline: as §1
[5] = Hematotoxicity against RBC assessed as formation of methemoglobin at 20 ug/ml relative to control; type: cell-based; settings: erythrocyte
Outline: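 Metabolism-linked methemoglobin toxicity in vitro. Percent MetHb formation was determined at 20 µg/mL of compound relative to vehicle control.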

Vero = test: Cytotoxicity against african green monkey Vero cells up to 10 ug/ml by neutral red assay; type: cell-based; settings: chlorocebus sabaeus
Outline: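 Vero (monkey kidney) cells were exposed up to a highest concentration of 10 µg/mL. Viability was read by neutral red uptake.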

Cryptococcus neoformans = test: Antifungal activity against Cryptococcus neoformans ATCC 90113; type: functional, organism-based
[6] = test system: Mycobacterium intracellulare; test: Antibacterial activity against Mycobacterium intracellular ATCC 23068 at 20 ug/ml by CLSI method; type: functional, organism-based
Aspergillus fumigatus = test: Antifungal activity against Aspergillus fumigatus ATCC 90906 at 20 ug/ml; type: functional, organism-based
Staphylococcus aureus [7] = test: Antibacterial activity against methicillin-resistant Staphylococcus aureus ATCC 43300 by CLSI method; type: functional, organism-based
Outline: (§2)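 Broth dilution method (NCCLS M7-A5). […] MIC is the lowest concentration allowing no detectable growth. MBC is the lowest concentration killing the organism. Highest test concentration was 20 µg/mL.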

Nakaseomyces glabratus = test: Antifungal activity against Candida glabrata at 20 ug/ml; type: functional, organism-based
Pichia kudriavzevii = test: Antifungal activity against Candida krusei at 20 ug/ml; type: functional, organism-based
Candida albicans [8] = test: Antifungal activity against Candida albicans ATCC 90028 at 20 ug/ml; type: functional, organism-based
[9] = test system: Mycobacterium intracellulare; test: Antibacterial activity against Mycobacterium intracellular ATCC 23068 by CLSI method; type: functional, organism-based
Staphylococcus aureus [10] = test: Antibacterial activity against methicillin-resistant Staphylococcus aureus ATCC 43300 at 20 ug/ml by CLSI method; type: functional, organism-based; outline: as §2
Candida albicans [11] = test: Antifungal activity against Candida albicans ATCC 90028; type: functional, organism-based
Plasmodium berghei [12] = test: Antimalarial activity against Plasmodium berghei infected in mouse assessed as negative parasitemia level at 10 mg/kg, po qd for 4 days measured up to 7 days; type: functional, organism-based; design: dose 10 mg/kg
Outline: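 Mice infected with P. berghei (sensitive strain), 6 per group, dosed orally at 10–100 mg/kg/day × 4. Suppression meant negative parasitemia in all treated animals up to D+7. Survivors were counted at D+60.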

[13] = Plasmodium falciparum, D6, read-out: IC50
[14] = Leishmania donovani, read-out: IC50

| SMILES | IC50 [1] | IC50 (Plasmodium falciparum [2]; [13]) | Activity (Plasmodium berghei [3]) | IC90 (Leishmania donovani) | IC50 (Plasmodium falciparum [4]) | Methemoglobin formation [5] | Activity (Vero) | IC50 (Cryptococcus neoformans) | MBC [6] | MIC [6] | Activity (Aspergillus fumigatus) | IC50 (Staphylococcus aureus [7]) | IC90 (Leishmania donovani; Leishmania donovani) | IC50 (Leishmania donovani; [14]) | Activity (Nakaseomyces glabratus) | Activity (Pichia kudriavzevii) | MFC (Candida albicans [8]) | MIC (Candida albicans [8]) | MBC (Staphylococcus aureus [10]) | MIC (Staphylococcus aureus [7]) | further results |
| --- | --- | --- | --- | --- | --- | --- | --- | --- | --- | --- | --- | --- | --- | --- | --- | --- | --- | --- | --- | --- | --- |
| COc1cc(NC(C)CCCNC(=O)NC(=O)NCCCC(C)Nc2cc(OC)cc3cccnc23)c2ncccc2c1.Cl.Cl (stereo not given) | 155 µM | 4.76 µg/mL | inactive | inactive | 3.4 µg/mL | 2.25% | Non-toxic | – | – | – | – | – | – | – | – | – | – | – | – | – | IC50 (Leishmania donovani): Not Active |
| COc1cc(NC(C)CCCNC(=O)C[C@H](N)C(=O)NCCCC(C)Nc2cc(OC)cc3ccc(C(C)(C)C)nc23)c2nc(C(C)(C)C)ccc2c1.Cl (stereo not given in full) | 140 µM | – | inactive | – | – | 1.55% | Non-toxic | 10 µg/mL | inactive | inactive | inactive | 6.5 µg/mL | 33 µg/mL | 15 µg/mL | inactive | inactive | inactive | inactive | – | – | MFC (Cryptococcus neoformans): 20 µg/mL; MIC (Cryptococcus neoformans): 20 µg/mL; IC50 [6]: Not Active; IC50 (Plasmodium falciparum [2]): Not Active; MBC (Staphylococcus aureus [7]): 20 µg/mL; IC50 (Candida albicans [8]): Not Active |
| COc1cc(NC(C)CCCNC(=O)C[C@@H](N)C(=O)NCCCC(C)Nc2cc(OC)cc3cccnc23)c2ncccc2c1.Cl (stereo not given in full) | 120 µM | 3.3 µg/mL | – | – | – | 7.25% | Non-toxic | – | inactive | – | – | 15 µg/mL | 31 µg/mL | 11.5 µg/mL | – | – | – | – | inactive | – | IC50 [9]: 15 µg/mL; MIC [9]: 20 µg/mL; MIC (Staphylococcus aureus [10]): inactive |
| CCCCCOc1c(OC)cc(NC(C)CCCNC(=O)NCCCC(C)Nc2cc(OC)c(OCCCCC)c3c(CC)ccnc23)c2nccc(CC)c12.Cl.Cl (stereo not given) | 80 µM | 1.7 µg/mL | – | – | 1.3 µg/mL | 4.7% | Non-toxic | – | inactive | inactive | – | 8.5 µg/mL | 7 µg/mL | 3.5 µg/mL | – | – | – | – | inactive | 20 µg/mL | IC50 [6]: Not Active |
| COc1cc(NC(C)CCCNC(=O)NC(CCCN)C(=O)NCCCC(C)Nc2cc(OC)cc3cccnc23)c2ncccc2c1 (single isomer, unassigned; 40) | – | – | – | – | – | – | – | – | inactive | inactive | inactive | – | – | – | inactive | inactive | inactive | inactive | inactive | – | – |
| COc1cc(NC(C)CCCNC(=O)NC(CCCNC(=N)N)C(=O)NCCCC(C)Nc2cc(OC)cc3cccnc23)c2ncccc2c1 (single isomer, unassigned; 39) | – | – | – | – | – | – | – | – | inactive | inactive | inactive | – | – | – | inactive | inactive | inactive | inactive | – | – | – |
| COc1cc(NC(C)CCCNC(=O)NC(CCCN)C(=O)NCCCC(C)Nc2cc(OC)cc3cccnc23)c2ncccc2c1 (single isomer, unassigned; 37) | – | – | inactive | – | – | – | – | – | – | – | inactive | – | – | – | inactive | inactive | inactive | inactive | – | – | – |
| COc1cc(NC(C)CCCNCC(=O)NCCCC(C)Nc2cc(OC)cc3ccc(C(C)(C)C)nc23)c2nc(C(C)(C)C)ccc2c1.Cl.Cl (stereo not given) | 75 µM | 1.5 µg/mL | – | – | 1.3 µg/mL | 1.1% | Non-toxic | – | inactive | inactive | – | 15 µg/mL | 7.8 µg/mL | 2.9 µg/mL | – | – | – | – | inactive | 20 µg/mL | IC50 [9]: 15 µg/mL |
| COc1cc(NC(C)CCCNC(=O)N[C@@H](CCCN)C(=O)NCCCC(C)Nc2cc(OC)cc3ccc(C(C)(C)C)nc23)c2nc(C(C)(C)C)ccc2c1.Cl (stereo not given in full) | 152 µM | 4 µg/mL | – | – | – | 0.2% | Non-toxic | 15 µg/mL | inactive | – | inactive | 6.5 µg/mL | 33 µg/mL | 18 µg/mL | inactive | inactive | inactive | inactive | – | 20 µg/mL | MIC (Cryptococcus neoformans): 20 µg/mL; MBC (Staphylococcus aureus [7]): 20 µg/mL; IC50 [9]: 15 µg/mL; IC50 (Candida albicans [11]): 15 µg/mL |
| COc1cc(NC(C)CCCNC(=O)N[C@H](CCCCN)C(=O)NCCCC(C)Nc2cc(OC)cc3cccnc23)c2ncccc2c1.Cl (stereo not given in full) | 162 µM | – | – | – | – | 2.8% | Non-toxic | 10 µg/mL | inactive | inactive | inactive | 10 µg/mL | 36 µg/mL | 18.5 µg/mL | inactive | inactive | inactive | inactive | inactive | 20 µg/mL | MFC (Cryptococcus neoformans): 20 µg/mL; MIC (Cryptococcus neoformans): 20 µg/mL; IC50 [6]: Not Active; IC50 (Candida albicans [8]): Not Active |
| COc1cc(NC(C)CCCNC(=O)CC[C@H](N)C(=O)NCCCC(C)Nc2cc(OC)cc3ccc(C(C)(C)C)nc23)c2nc(C(C)(C)C)ccc2c1.Cl (stereo not given in full) | > 1000 µM | 4.7 µg/mL | inactive | – | 2.3 µg/mL | 3.3% | Non-toxic | – | inactive | inactive | – | 8.5 µg/mL | 10.7 µg/mL | 3.9 µg/mL | – | – | – | – | – | 20 µg/mL | IC50 [6]: Not Active; MBC (Staphylococcus aureus [7]): 20 µg/mL |
| COc1cc(NC(C)CCCN)c2ncccc2c1 (stereo not given) [PRIMAQUINE] | > 1000 µM | – | inactive | inactive | – | 10% | Non-toxic | – | – | – | – | – | – | – | – | – | – | – | – | – | Activity (Plasmodium berghei [12]): inactive |
| COc1cc(NC(C)CCCNC(=O)NCCCC(C)Nc2cc(OC)cc3ccc(C(C)(C)C)nc23)c2nc(C(C)(C)C)ccc2c1.Cl.Cl (stereo not given) | > 1000 µM | 3 µg/mL | inactive | inactive | – | 1% | Non-toxic | – | – | – | – | – | – | – | – | – | – | – | – | – | IC50 (Leishmania donovani): Not Active |
| COc1cc(NC(C)CCCNC(=O)C[C@H](N)C(=O)NCCCC(C)Nc2cc(OC)cc3cccnc23)c2ncccc2c1.Cl (stereo not given in full) | 185 µM | 4.76 µg/mL | – | – | 3.8 µg/mL | 5.4% | Non-toxic | 7.5 µg/mL | inactive | inactive | inactive | 15 µg/mL | 30 µg/mL | – | inactive | inactive | inactive | inactive | inactive | 20 µg/mL | MFC (Cryptococcus neoformans): 10 µg/mL; MIC (Cryptococcus neoformans): 10 µg/mL; IC50 [9]: 20 µg/mL; IC50 (Candida albicans [8]): Not Active |
| COc1cc(NC(C)CCCNC(=O)NCCCC(C)Nc2cc(OC)cc3cccnc23)c2ncccc2c1.Cl.Cl (stereo not given) | > 1000 µM | 4.76 µg/mL | inactive | inactive | 4.76 µg/mL | 9.8% | Non-toxic | – | – | – | – | – | – | – | – | – | – | – | – | – | IC50 (Leishmania donovani): Not Active |
| CCCCCOc1c(OC)cc(NC(C)CCCNC(=S)NCCCC(C)Nc2cc(OC)c(OCCCCC)c3c(CC)ccnc23)c2nccc(CC)c12.Cl.Cl (stereo not given) | > 1000 µM | – | – | inactive | 4.76 µg/mL | 1.7% | Non-toxic | 10 µg/mL | inactive | – | inactive | 3.5 µg/mL | – | 40 µg/mL | inactive | inactive | inactive | – | – | 5 µg/mL | MFC (Cryptococcus neoformans): 20 µg/mL; MIC (Cryptococcus neoformans): 20 µg/mL; IC50 (Plasmodium falciparum [2]): Not Active; MBC (Staphylococcus aureus [7]): 10 µg/mL; IC50 [9]: 15 µg/mL; MIC [9]: 20 µg/mL; IC50 (Candida albicans [11]): 10 µg/mL; MIC (Candida albicans [11]): 20 µg/mL |
